Compound activity from PubChem BioAssay.
A selection: hits, their analogues and other compounds. The true share with any hit is near 3.2%.
MEKK2wt PB1 HTS: raises or lowers MEK5 binding to wildtype human MEKK2 PB1 domain. AID 1531. binding response (% of control), % at 10 µM. 1.1% of 290,000 active. bead flow cytometry, Alexa488-MEK5 binding to MEKK2 WT; actives lie on both sides. Q9Y2U5; in the data active = binding response below about 67% or above about 130%
MEKK3 PB1 HTS: raises or lowers MEK5 binding to the human MEKK3 PB1 domain; bead-based flow cytometry, Alexa488-MEK5 binding to MEKK3; actives lie on both sides; 0 = blocked by unlabeled MEK5, 100 = vehicle; Q99759; 1.4% of 290,000 active; AID 1529; binding response (% of control), % at 10 µM;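 active = binding response more than 3 SD above or below the average of its plate-row segment, actives on both sides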;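 also: Alexa488 bead fluorescence after subtracting the streptavidin-only scavenger bead signal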
Pemphigus Ab inh: blocks pemphigus antibody binding to human desmoglein-3 | P32926 | DSG3-coupled beads, scFv-anti-DSG3-GFP binding, flow cytometry; active compounds read low | binding (percent of control), % at 10 µM | 0.48% of 310,000 active | AID 588358;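 active = binding more than 3 SD below its plate's average and above zero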;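 also: hits lower antibody fragment binding to DSG3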
MEKK2 mut-MEK5: signal of MEK5 binding to mutant human MEKK2 PB1 domain. bead flow cytometry, Alexa488-MEK5 binding to MEKK2 mutant. percent response, % at 10 µM. 0.35% of 290,000 active. AID 1530; in the data active = percent response above about 24%, passing the limit was not always enough
UBC13 polyUb: human UBC13 polyubiquitination inhibition | P61088 | UBC13 polyubiquitin chain formation, TR-FRET | inhibition, % at 20 µM | 0.47% of 330,000 active | AID 485273; in the data active = inhibition above about 45%, passing the limit was not always enough
Apaf1 inhib: blocks human Apaf-1 apoptosome activity; inhibition, % at 20 µM; reconstituted apoptosome caspase-3 activity, DEVD-Rh110 fluorescence; 0.71% of 330,000 active; O14727; active = inhibition of at least 40% at 20 µM;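 also: plate controls were DMSO wells for no effect and DEVD-CHO caspase inhibitor wells for full effect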
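Material: biochemical Apaf-1 apoptosome reconstitution. Medium: Hepes buffer, pH 7.5. Also added: cytochrome c activation, bis-DEVD rhodamine 110 substrate. Timing: 30 min compound preincubation, 50 min activation, room temperature. Measured by: rhodamine 110 fluorescence at Ex 480/Em 540 nm.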
Apaf-1 inh conf2: Apaf-1 inhibition, single-dose confirmed. shares compounds with Apaf1 inhib. inhibition, % at 20 µM. 25% of 1,800 active. reconstituted apoptosome, caspase-3 DEVD-Rh110 fluorescence. AID 504614;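 active = mean inhibition of at least 40% at 20 µM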;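 also: plate controls were DMSO wells for no effect and DEVD-CHO caspase inhibitor control wells for full effect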
Rh110 interf inh: Rh110 signal interference in Apaf-1 inhibitor counter-screen; activation (fluorescence interference), % at 20 µM; shares compounds with Apaf1 inhib; AID 504615; Rh110 fluorescence interference, quenched caspase reaction; 1,800 tested, under 10 active;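 active = signal rise of 40% or more at 20 µM, treated as a fluorescence artifact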
Apaf1 inh interf: Apaf-1 inhibitor counter-screen fluorescence artifact; shares compounds with Apaf1 inhib; fluorescence interference counterscreen, Apaf-1 assay format; IC50, µM; 460 tested, under 10 active; AID 588538; call rule not given here
The depositor's hits bear a star; . = not tested or not shown.

SMILES	MEKK2wt PB1 HTS	MEKK3 PB1 HTS	Pemphigus Ab inh	MEKK2 mut-MEK5	UBC13 polyUb	Apaf1 inhib	Apaf-1 inh conf2	Rh110 interf inh	others
Nc1ccc2nc3c(c(Cl)c2c1)CCCC3	84.0	83.0	86.7	-20.0	-2.2	63.5*	22.6	1.8
O=[N+]([O-])c1cc([N+](=O)[O-])c2nonc2c1Nc1ccc(O)cc1	101.0	104.0	99.0	10.0	-181.9	73.9*	12.9	-2.0
Cc1ccc(S(=O)(=O)N2CCN(C(=O)CN3C(=O)c4ccccc4C3=O)CC2)c(C)c1	.	.	89.4	.	0.6	-6.9	.	.
O=c1cc(-c2ccc(F)cc2)[nH][nH]1	93.0	93.0	121.6	-3.0	-14.3	50.3*	2.2	-7.6
CC1CCN(S(=O)(=O)c2ccc3c4c2CC(=O)N4CC(C)S3)CC1 (stereo unspecified)	94.0	94.0	96.6	-1.0	-43.2	94.4*	86.5*	-0.9	Apaf1 inh interf=>100
O=S(=O)(c1ccc(N2CCC(c3ccc(Cl)cc3)=N2)cc1)N(CCO)CCO	101.0	99.0	101.5	-1.0	23.9	19.5	.	.
COc1ccc(C2C(C(=O)O)CCC(=O)N2c2ccc(C)cc2)cc1OC (stereo unspecified)	100.0	110.0	91.7	0.0	-19.2	-14.3	.	.
CCC1NC(=O)c2cc3ccccc3cc2-n2c1nc1cc(OC)c(OC)cc1c2=O (stereo unspecified)	.	.	93.9	.	.	.	.	.
CCCN(CC(=O)Nc1ccccc1C)C(=O)C1CCCN(C(=O)c2ccc(Cl)cc2)C1 (stereo unspecified)	.	.	101.7	.	36.3	48.4*	31.7	-4.2
CC(C)[n+]1ccn(C2=C([O-])c3ccccc3C(=O)/C2=N\S(=O)(=O)c2ccccc2)c1	69.0	63.0	.	-21.0	-57.6	46.2*	68.3*	3.1	Apaf1 inh interf=>100
COc1cc(/C=C2\SC(=S)N(N3CCOCC3)C2=O)ccc1O	78.0	76.0	95.2	-3.0	-1.1	-7.9	.	.
CCOc1ccc(-c2noc(CCC(=O)NC3CCCCC3)n2)cc1OC	104.0	100.0	99.6	3.0	-4.1	4.2	.	.
O=C(NCCc1ccccc1)c1ccccc1SCC(=O)N1CCCC1	117.0	103.0	113.2	8.0	31.1	60.3*	36.0	2.1
Cc1ccc(OCC(=O)Nc2ccccc2C(=O)N2CCCC2)cc1	105.0	101.0	115.1	9.0	-2.7	3.4	.	.
COc1cc(OC)cc(N(C(=O)c2snc(C(N)=O)c2N)C(C(=O)NCC2CCCO2)c2ccc(C)o2)c1 (stereo unspecified)	102.0	99.0	88.9	5.0	4.0	9.5	.	.
Cc1ccc(NC2=C(NC(=O)c3ccccc3)C(=O)c3ccccc3C2=O)cc1Cl	114.0	96.0	121.7	12.0	-119.1	67.3*	64.4*	6.7	Apaf1 inh interf=>100
c1ccc(CC2CCN(c3nc4ccccc4n4nnnc34)CC2)cc1	115.0	113.0	107.6	7.0	13.2	57.6*	17.4	10.8
COc1ccccc1C1/C(=C(\O)c2ccc3c(c2)OCCO3)C(=O)C(=O)N1CCCn1ccnc1 (stereo unspecified)	103.0	98.0	97.2	5.0	-18.3	45.0*	11.6	-1.1
Oc1ccc(N=Cc2ccc(-c3cccs3)s2)cc1	93.0	98.0	95.1	-4.0	2.0	95.8*	26.4	5.5
COc1cc(-c2cc(C(=O)Nc3ccc(S(=O)(=O)Nc4ncccn4)cc3)c3ccccc3n2)cc(OC)c1OC	99.0	102.0	85.8	5.0	27.9	-2.5	.	.
COc1ccc(CN2CCC(C(N)=O)CC2)cc1OCc1ccccc1	107.0	103.0	116.3	0.0	-1.4	-0.4	.	.
O=C(CNc1ccccc1)N/N=C/c1ccc2c(c1)OCCO2	104.0	118.0	98.3	1.0	0.0	3.3	.	.
O=C(Nc1ccc(Cl)c(Cl)c1)c1ccncc1	102.0	100.0	103.0	1.0	3.6	5.6	.	.
O=C(CN1CCN(c2ccccc2O)CC1)Nc1cc([N+](=O)[O-])ccc1Cl	94.0	95.0	85.2	-2.0	-1.5	7.4	.	.
